Source: ChEMBL document CHEMBL1145214, “Synthesis, structure-activity relationships at the GABA(A) receptor in rat brain, and differential electrophysiological profile at the recombinant human GABA(A) receptor of a series of substituted 1,2-diphenylimidazoles” (J Med Chem, 2005)

How the values were obtained:
[1] = biological target: T1, GABA A receptor alpha-2/beta-2/gamma-2 (Homo sapiens, UniProt P18507+P47869+P47870); experiment: Effective concentration against GABA-evoked chloride currents mediated by human Gamma-aminobutyric acid GABA-A receptor alpha2-beta2-gamma2L expressed in Xenopus oocytes; assay type: cell-based, Oocyte
T1 sequence (P47870 whole entry): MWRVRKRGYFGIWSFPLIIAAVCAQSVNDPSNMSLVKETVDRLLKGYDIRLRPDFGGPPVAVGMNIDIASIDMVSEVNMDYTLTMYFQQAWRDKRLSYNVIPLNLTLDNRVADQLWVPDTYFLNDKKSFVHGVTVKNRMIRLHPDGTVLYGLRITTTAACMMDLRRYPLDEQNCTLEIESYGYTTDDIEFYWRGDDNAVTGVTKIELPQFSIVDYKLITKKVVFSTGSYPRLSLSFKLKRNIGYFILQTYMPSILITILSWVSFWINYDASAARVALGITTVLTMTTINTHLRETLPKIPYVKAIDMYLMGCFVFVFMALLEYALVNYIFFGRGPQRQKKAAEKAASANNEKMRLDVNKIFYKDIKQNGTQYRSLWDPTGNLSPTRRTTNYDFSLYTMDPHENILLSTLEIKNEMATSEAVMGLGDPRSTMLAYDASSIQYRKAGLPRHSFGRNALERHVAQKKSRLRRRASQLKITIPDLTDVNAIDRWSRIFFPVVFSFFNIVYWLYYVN
T1 sequence (P18507 whole entry): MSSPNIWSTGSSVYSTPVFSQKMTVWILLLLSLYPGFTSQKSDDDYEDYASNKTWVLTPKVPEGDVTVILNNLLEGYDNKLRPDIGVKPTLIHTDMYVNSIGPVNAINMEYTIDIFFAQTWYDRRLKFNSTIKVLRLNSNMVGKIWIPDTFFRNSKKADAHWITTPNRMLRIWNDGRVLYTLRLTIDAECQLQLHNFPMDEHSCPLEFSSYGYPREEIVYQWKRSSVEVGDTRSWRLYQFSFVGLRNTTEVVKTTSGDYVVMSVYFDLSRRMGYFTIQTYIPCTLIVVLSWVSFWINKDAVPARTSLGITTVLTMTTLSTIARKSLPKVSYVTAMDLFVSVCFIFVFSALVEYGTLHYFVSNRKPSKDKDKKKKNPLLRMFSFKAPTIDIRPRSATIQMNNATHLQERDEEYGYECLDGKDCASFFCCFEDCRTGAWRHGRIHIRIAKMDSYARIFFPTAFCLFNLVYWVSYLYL
T1 sequence (P47869 whole entry): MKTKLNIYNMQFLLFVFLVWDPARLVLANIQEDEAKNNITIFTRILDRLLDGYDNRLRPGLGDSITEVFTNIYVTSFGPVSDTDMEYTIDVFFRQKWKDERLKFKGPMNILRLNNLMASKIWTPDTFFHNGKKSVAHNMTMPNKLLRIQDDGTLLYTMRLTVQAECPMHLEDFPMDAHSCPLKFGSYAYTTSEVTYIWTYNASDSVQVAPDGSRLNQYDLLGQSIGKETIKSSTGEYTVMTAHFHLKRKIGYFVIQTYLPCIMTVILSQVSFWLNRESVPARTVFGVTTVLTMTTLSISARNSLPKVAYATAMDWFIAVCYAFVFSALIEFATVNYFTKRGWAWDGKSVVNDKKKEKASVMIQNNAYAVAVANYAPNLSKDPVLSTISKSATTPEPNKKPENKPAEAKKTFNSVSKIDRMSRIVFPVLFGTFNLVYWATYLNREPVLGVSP
How it was run: (§1)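 Human α2β2γ2L cDNAs, 1.5 ng total in 30 nL at a 1:1:1 ratio, injected into the animal pole of oocytes. Oocytes held at 15 °C in supplemented modified Barth's solution, pH 7.5. Readout was % potentiation of Cl- current from concentration-response curves.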

[2] = biological target: GABA A receptor alpha-2/beta-2/gamma-2 (Homo sapiens) (UniProt P47870+P18507+P47869); experiment: Maximal efficacy for GABA-evoked chloride currents mediated by human Gamma-aminobutyric acid GABA-A receptor alpha2-beta2-gamma2L expressed in Xenopus oocytes; assay type: cell-based; conditions: Oocyte
How it was run: as §1, with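 “7.5. Compounds were applied for 60 s together with GABA at EC10 (10% of the 10 mM GABA maximum), final DMSO ≤0.1%.” for “7.5.”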

[3] = Effective concentration required for reversible loss of righting reflex in Xenopus laevis tadpoles; assay type: functional, Tadpole

SMILES	EC50 [1] [µM]	Maximal efficacy [2] [%]	EC50 [3] [µM]
CCOC(=O)c1cn(-c2ccc(F)cc2)c(-c2ccc(F)cc2)n1	3.1	569	–
CCOC(=O)c1cn(-c2ccc(Cl)cc2Cl)c(-c2ccc(I)cc2)n1	0.45	180	–
CCOC(=O)c1cn(-c2ccccc2)c(-c2ccccc2)n1	6.4	638	–
CCOC(=O)c1cn(-c2ccccc2)c(-c2ccc(OC)cc2)n1	9.1	369	–
CC(=O)[C@H]1CC[C@H]2[C@@H]3CC[C@H]4C[C@H](O)CC[C@]4(C)[C@H]3C(=O)C[C@]12C	–	322	–
CCN(CC)C(=O)c1cn(-c2ccc(Cl)cc2Cl)c(-c2ccc(Cl)cc2)n1	4.4	32.4	–
CCOC(=O)c1cncn1[C@H](C)c1ccccc1 [ETOMIDATE]	–	501	2.3
c1ccc(-c2nccn2-c2ccccc2)cc1	–	-5.3	–
CCOC(=O)c1cn(-c2cccc(Cl)c2)c(-c2ccccc2)n1	3	350	–
CCOC(=O)c1cn(-c2ccc(Cl)cc2Cl)c(-c2ccc([N+](=O)[O-])cc2)n1	2.4	413	–
CCOC(=O)c1cn(-c2ccccc2)c(-c2ccc(C)cc2)n1	4.1	625	–
Cc1cn(-c2ccccc2)c(-c2ccccc2)n1	–	-25	–
CCOC(=O)c1cn(-c2ccc(Cl)cc2Cl)c(-c2ccc(Br)cc2)n1	0.19	388	–
CCCOC(=O)c1cn(-c2ccc(Cl)cc2Cl)c(-c2ccc(Br)cc2)n1	1.7	537	–
CCOC(=O)c1cn(-c2ccc(Cl)cc2Cl)c(-c2ccc(NC(C)=O)cc2)n1	19	209	–
O=C(O)c1cn(-c2ccc(Cl)cc2Cl)c(-c2ccc(Cl)cc2)n1	8.7	256	–
CC(C)c1cccc(C(C)C)c1O [PROPOFOL]	11.2	461	1.9
CCOC(=O)c1cn(-c2ccc(Cl)cc2Cl)c(-c2ccc(N)cc2)n1	4.3	406	–
CCOC(=O)c1cn(-c2ccc(Cl)cc2Cl)c(-c2ccc(C)cc2)n1	1	568	–
CCCC(C)C1(CC)C(=O)NC(=O)NC1=O (stereo unspecified) [PENTOBARBITAL]	50	214	–
COC(=O)c1cn(-c2ccc(Cl)cc2Cl)c(-c2ccc(Br)cc2)n1	3.4	258	–
CCOC(=O)c1cn(-c2ccc(Cl)cc2Cl)c(-c2ccc(Cl)cc2)n1	0.6	390	1.2
O=C(OCCN1CCCCC1)c1cn(-c2ccc(Cl)cc2Cl)c(-c2ccc(Br)cc2)n1	–	-14	–
CN1CCN(C(=O)c2cn(-c3ccc(Cl)cc3Cl)c(-c3ccc(Cl)cc3)n2)CC1	1.3	58.2	–
CCOC(=O)c1cn(-c2ccc(Cl)c(Cl)c2)c(-c2ccc(Cl)cc2)n1	2.3	521	–
CCOC(=O)c1cn(-c2ccc(Cl)cc2Cl)c(-c2ccc(OC)cc2)n1	1.9	362	–
CCOC(=O)c1cn(-c2ccccc2)c(-c2ccc(Cl)cc2)n1	4.2	458	–
CCOC(=O)c1cn(-c2ccc(Cl)cc2)c(-c2ccc(Cl)cc2)n1	1.5	302	–
CCOC(=O)c1cn(-c2ccc(Cl)cc2Cl)c(-c2ccccc2)n1	1.8	508	–
